Results reported in ChEMBL document CHEMBL1799969, “Development of endocannabinoid-based chemical probes for the study of cannabinoid receptors” (J Med Chem, 2011).
Calls of active or inactive are those of the source. No cut-off for these calls is given here.

Tests used:
Cannabinoid receptor 1 [1] = target: T1, Cannabinoid receptor 1 (Homo sapiens, UniProt P21554); test: Displacement of [3H]-CP55940 from human CB1 receptor expressed in HEK-293-EBNA cell membranes after 90 mins by scintillation counting
T1 sequence (P21554 whole entry): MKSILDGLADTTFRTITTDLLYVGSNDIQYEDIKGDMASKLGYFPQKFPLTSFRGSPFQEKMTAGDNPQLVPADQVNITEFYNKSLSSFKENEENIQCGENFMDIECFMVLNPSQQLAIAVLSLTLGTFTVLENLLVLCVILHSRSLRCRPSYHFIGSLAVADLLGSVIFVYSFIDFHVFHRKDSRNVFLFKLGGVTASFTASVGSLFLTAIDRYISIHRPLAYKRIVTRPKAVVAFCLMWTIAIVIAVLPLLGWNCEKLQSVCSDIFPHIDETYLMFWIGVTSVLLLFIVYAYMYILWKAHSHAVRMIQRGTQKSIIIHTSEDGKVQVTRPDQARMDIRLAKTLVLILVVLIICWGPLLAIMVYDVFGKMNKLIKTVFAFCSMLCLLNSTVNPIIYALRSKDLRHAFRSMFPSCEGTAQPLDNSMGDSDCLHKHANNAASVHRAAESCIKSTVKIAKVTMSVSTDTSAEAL

Cannabinoid receptor 2 = Cannabinoid receptor 2 (Homo sapiens, UniProt P34972); test: Displacement of [3H]-CP55940 from human CB2 receptor expressed in HEK-293-EBNA cell membranes after 90 mins by scintillation counting
Cannabinoid receptor 2, sequence (P34972 whole entry): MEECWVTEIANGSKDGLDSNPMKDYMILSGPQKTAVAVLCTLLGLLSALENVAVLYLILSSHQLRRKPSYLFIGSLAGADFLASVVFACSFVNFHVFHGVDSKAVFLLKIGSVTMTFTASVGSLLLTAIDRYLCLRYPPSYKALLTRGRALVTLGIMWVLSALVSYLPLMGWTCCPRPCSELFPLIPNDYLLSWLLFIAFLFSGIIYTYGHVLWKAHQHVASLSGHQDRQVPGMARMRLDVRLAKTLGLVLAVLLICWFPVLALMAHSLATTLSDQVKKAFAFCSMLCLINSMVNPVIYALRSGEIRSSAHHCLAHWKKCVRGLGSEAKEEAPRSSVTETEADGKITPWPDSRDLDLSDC
How it was run: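 Competitive radioligand binding with [3H]CP55940 on membranes of HEK-293-EBNA cells transfected with human CB1 or CB2 receptor. Ki derived from IC50 by the Cheng-Prusoff equation. Mean ± SEM of two to four independent experiments, each run in triplicate.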

Cannabinoid receptor 1 [2] = target: T1, Cannabinoid receptor 1; test: Binding affinity to CB1 receptor
How it was run: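 Radioligand competition binding on membranes of HEK-293-EBNA cells transfected with human CB1 receptor, displacing [3H]CP55940. Ki obtained from IC50 by the Cheng-Prusoff equation. Two to four independent experiments, each run in triplicate; mean ± SEM reported.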

Cannabinoid receptor 1 [3] = target: T1, Cannabinoid receptor 1; test: Binding affinity at CB1 receptor expressed in mouse HT22 cells at 1 uM incubated for 1 hr using strepavidin-Alexa Fluor 488 staining based by fluorescence microscopy; assay type: cell-based; conditions: HT-22
How it was run: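 HT-22 mouse hippocampal cells transiently transfected with CB1 were incubated with the biotinylated probe at 1 μM for 1 h. Excess probe was removed and bound probe detected with streptavidin-Alexa Fluor 488. Nuclei were stained with Hoechst 33258 and imaged by fluorescence microscopy. Nontransfected cells, or an excess of HU210, served as specificity controls.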

Cannabinoid receptor 1 [4] = target: T1, Cannabinoid receptor 1; test: Binding affinity at CB1 receptor expressed in mouse HT22 cells at 1 uM incubated for 1 hr using antiCB1-antibody based fluorescence microscopy; assay type: cell-based; conditions: HT-22
How it was run: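 Transfected HT-22 cells were treated in sequence with the probe (1 μM, 1 h), streptavidin-Alexa 488, anti-CB1 antibody and an anti-rabbit Alexa 633 conjugate. Co-labelling was imaged by fluorescence microscopy in the red channel and as a merge.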

SMILES | Ki (Cannabinoid receptor 1 [1]) [nM] | Ki (Cannabinoid receptor 2) [nM] | Ki (Cannabinoid receptor 1 [2]) [nM] | Activity (Cannabinoid receptor 1 [3]) | Activity (Cannabinoid receptor 1 [4])
C#CCCCC(=O)OCC(CO)OCCCC/C=C\C/C=C\C/C=C\C/C=C\CCCCC (stereo not drawn) | 84.7 | 84.9 | – | – | –
CCCCC/C=C\C/C=C\C/C=C\C/C=C\CCCC(=O)N[C@H](C)COC(=O)CCCCCNC(=O)CCCC[C@@H]1SC[C@@H]2NC(=O)N[C@@H]21 | 2000 | > 2000 | – | – | –
CCCCC/C=C\C/C=C\C/C=C\C/C=C\CCCCOC(CO)CO | 25 | > 1000 | – | – | –
C#CCCCC(=O)N[C@@H](Cc1ccc(C(=O)c2ccccc2)cc1)C(=O)OC[C@@H](C)NC(=O)CCC/C=C\C/C=C\C/C=C\C/C=C\CCCCC | 2000 | > 2000 | – | – | –
CCCCCCC(C)(C)c1cc(O)c2c(c1)OC(C)(C)[C@@H]1CC=C(CO)C[C@@H]21 | – | – | 0.06 | – | –
O=C(CCCC[C@@H]1SC[C@@H]2NC(=O)N[C@@H]21)NCCCCCC(=O)OCCCC/C=C\C/C=C\C/C=C\C/C=C\CCCC(=O)NC1CC1 | > 2000 | > 2000 | – | – | –
Cc1cc(-c2cc(C(=O)NC3C4(C)CCC(C4)C3(C)C)nn2Cc2ccc(CNCCCCCCN)cc2)ccc1Cl (stereo not drawn) | – | 260 | – | – | –
C[C@H](CO)NC(=O)CCC/C=C\C/C=C\C/C=C\C/C=C\CCCCOC(=O)CCCCCNC(=O)CCCC[C@@H]1SC[C@@H]2NC(=O)N[C@@H]21 | 2000 | > 2000 | – | – | –
CCCCC/C=C\C/C=C\C/C=C\C/C=C\CCCC(=O)OC(CO)COC(=O)CCCCCNC(=O)CCCC[C@@H]1SC[C@@H]2NC(=O)N[C@@H]21 (stereo partly drawn) | > 5000 | 379 | – | – | –
CCCCC/C=C\C/C=C\C/C=C\C/C=C\CCCCOC(CO)COC(=O)CCCCCNC(=O)CCCC[C@@H]1SC[C@@H]2NC(=O)N[C@@H]21 (stereo partly drawn) | 221 | 450 | – | Active | Active
CCCCC/C=C\C/C=C\C/C=C\C/C=C\CCCC(=O)OC(CO)CO [2-ARACHIDONOYLGLYCEROL] | – | 1300 | – | – | –
C#CCCCC(=O)OC[C@@H](C)NC(=O)CCC/C=C\C/C=C\C/C=C\C/C=C\CCCCC | 2000 | > 2000 | – | – | –
